Source: PubChem (several laboratories)
Pf gametocyte = inhibitors of late stage P. falciparum gametocyte viability; P. falciparum stage V gametocytes, ATP luminescence, 24 h; inhibition, % at 10.9 µM; hit rate 0.065% among 150,000;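 active = inhibition above the mean plus 3 SD of compounds within the control limits, set per campaign, cut at about 38% in these data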;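 also: 0% = DMSO wells and 100% = medium only without gametocytes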
KCC2 mod = modulates chloride dependent transport by human KCC2. KCC2 cells, thallium flux FluoZin-2 fluorescence. hit rate 2.2% among 190,000. Q9H2X9. AID 1456. B-score of Tl+ flux slope (higher = more flux/activation; lower = inhibition) at 10 µM;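 active = thallium flux slope and its plate-corrected score both differing from the plate sample mean at a set confidence after two filtering rounds, in either direction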;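 also: slope of fluorescence scaled to starting intensity during 10 to 20 s after thallium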
Target sequence (Q9H2X9 whole entry, looked up): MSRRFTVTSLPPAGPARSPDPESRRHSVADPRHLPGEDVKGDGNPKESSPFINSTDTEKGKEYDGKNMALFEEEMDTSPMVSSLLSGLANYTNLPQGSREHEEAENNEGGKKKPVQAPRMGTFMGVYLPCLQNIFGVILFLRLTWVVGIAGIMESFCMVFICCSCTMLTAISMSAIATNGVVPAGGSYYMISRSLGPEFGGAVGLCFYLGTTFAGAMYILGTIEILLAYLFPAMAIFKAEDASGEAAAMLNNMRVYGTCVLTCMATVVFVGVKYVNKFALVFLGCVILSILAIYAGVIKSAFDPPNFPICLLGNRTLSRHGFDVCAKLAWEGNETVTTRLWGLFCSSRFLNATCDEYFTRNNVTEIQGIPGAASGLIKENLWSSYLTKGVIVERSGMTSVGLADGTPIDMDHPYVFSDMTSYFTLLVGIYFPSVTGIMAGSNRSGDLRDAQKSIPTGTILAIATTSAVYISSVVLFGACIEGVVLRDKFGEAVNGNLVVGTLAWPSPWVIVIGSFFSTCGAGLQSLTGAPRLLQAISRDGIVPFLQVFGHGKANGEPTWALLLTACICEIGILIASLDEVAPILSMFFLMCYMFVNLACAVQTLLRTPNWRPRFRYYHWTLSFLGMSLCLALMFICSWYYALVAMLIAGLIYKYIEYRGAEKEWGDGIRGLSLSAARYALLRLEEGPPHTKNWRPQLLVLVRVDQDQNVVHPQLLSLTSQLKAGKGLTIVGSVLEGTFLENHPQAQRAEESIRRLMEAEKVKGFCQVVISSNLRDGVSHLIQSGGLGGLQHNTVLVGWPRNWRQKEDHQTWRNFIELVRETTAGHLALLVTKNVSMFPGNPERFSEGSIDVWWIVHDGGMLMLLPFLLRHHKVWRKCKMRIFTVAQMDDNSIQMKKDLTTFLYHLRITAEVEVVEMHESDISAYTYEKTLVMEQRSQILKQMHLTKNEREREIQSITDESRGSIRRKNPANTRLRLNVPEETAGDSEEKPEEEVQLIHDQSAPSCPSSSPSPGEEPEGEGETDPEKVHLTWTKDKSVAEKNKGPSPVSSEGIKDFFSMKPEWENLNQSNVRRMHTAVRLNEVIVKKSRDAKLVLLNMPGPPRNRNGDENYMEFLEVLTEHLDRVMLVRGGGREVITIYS
WT yeast gro inh = growth inhibition of WT yeast, mitochondrial fusion screen. mitochondrial fusion phenotypic screen, WT strain. inhibition, % at 10 µM. hit rate 2.1% among 190,000. AID 1362; in the data active = inhibition above about 58%; tested in S. cerevisiae
MT stabilize HCS = microtubule stabilization, imaging screen; AID 2205; % tubulin-high responders, % at 10 µM; hit rate 0.83% among 200,000; HeLa tubulin immunostaining HCS, 24 h; share of cells brighter than vehicle mean+2SD;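 active = plate Z-score above 3 for both tubulin-high and condensed-nucleus cell shares, with cell loss under 80%, at 10 µM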;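 also: anti alpha tubulin signal scored within the nucleus-defined area of each cell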
b-catenin transl = modulators of beta-catenin nuclear translocation; hit rate 0.3% among 190,000; AID 1665; HeLa beta-catenin nuclear translocation, immunofluorescence imaging; nuclear translocation activity, % at 5 µM;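 active = nuclear translocation activity above 50% at 5 µM, with a well cell count of 50 or more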;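 also: per-cell ratio of nuclear to cytoplasmic median beta-catenin stain intensity; plate controls were DMSO negative control for no effect and GSK-3 inhibitor IX positive control for full effect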
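Test system: HeLa cells, endogenous beta-catenin; Compound: single 5 µM dose plus 0.02–20 µM confirmation series; Times: compound exposure 24 h at 37°C; Signal: fluorescence imaging of beta-catenin antibody stain plus DAPI; Read-out: % activation, nuclear-to-cytoplasmic median beta-catenin signal ratio per cell.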
An asterisk follows results filed as active; . = no result shown. Compounds with a hit are over-represented: about 4% of the library has one in this group of screens.

SMILES	Pf gametocyte	KCC2 mod	WT yeast gro inh	MT stabilize HCS	b-catenin transl
Clc1ccc(-c2csc3ncnc(N4CCc5ccccc5C4)c23)cc1	-18.8	-0.901	64.8*	2.5	-0.8
COC(=O)c1[nH]c2ccc(F)cc2c1NS(=O)(=O)c1ccc(OC)cc1	-7.0	-0.348	-1.9	23.1*	40.3
Cc1ccc(Cl)cc1NC(=S)N1CCC(c2ccccc2)C1 (stereo unspecified)	-17.8	-2.58	59.2*	1.6	3.2
Cc1ccc(Nc2ccc(-n3ccnc3)nn2)cc1C	.	1.06	68.6*	1.9	-2.9
Cc1cccc(/C=C(\C(=O)C(=O)O)c2ccc3ccccc3n2)c1	-2.7	0.766	-13.2	7.0	-1.7
COCCCN(C(=S)Nc1cc(C)cc(C)c1)C(C)c1ccncc1 (stereo unspecified)	.	1.13	4.3	2.6	1.2
Cc1ccc(S(=O)(=O)N2c3ccccc3CC2C)cc1 (stereo unspecified)	-2.6	0.000448	-3.0	13.0*	43.6
CCN1/C(=C/c2ccc3cc(C)cc(C)c3[n+]2CC)Sc2cc(C)ccc21	0.0	-0.663	94.8*	12.7	3.0
COc1ccc(C(=O)Nc2ccc(/C(C)=N/NC(=O)c3ccccc3O)cc2)cc1OC	13.8	-1.6	-9.1	4.0	-3.7
C=CS(=O)(=O)c1sc(Cl)c(N2CCOCC2)c1[N+](=O)[O-]	17.0	-3.64*	-13.8	2.1	0.1
COc1ccc(CCn2ccc(O)c(Cc3c(F)cccc3Cl)c2=O)cc1OC	19.1	-0.00676	4.3	3.9	-5.5
COc1ccc(-c2c(C)nn3c(N4CCN(Cc5ccccc5)CC4)cc(C)nc23)cc1OC	.	-2.31	15.3	3.3	.
COCCNC(=O)c1cc(-c2cccc(OC)c2)on1	11.2	-0.00689	10.9	2.0	-0.2
NNC(=O)c1cccc(COc2ccc(Br)cc2)c1	2.0	-0.849	73.0*	7.4	-0.1
Cc1ccc(NC(=S)NNC(=S)Nc2ccc(C)cc2C)cc1	.	0.737	11.2	9.8*	52.4*
O=C(NC(=S)Nc1ccc(Cl)cn1)C12CC3CC(CC(C3)C1)C2	-7.8	1.35	73.1*	2.0	-0.7
CC(C)Oc1cccc(C(=O)NC(=S)Nc2ccccc2)c1	.	45.6*	49.9	3.0	-3.5
COc1ccc(NC(=S)NCCc2ccc(Cl)cc2)c(OC)c1	.	1.98	66.6*	3.8	-3.5
CCOc1cccc2cc(-c3nnc(NCc4ccco4)s3)c(=O)oc12	.	.	1.7	2.4	-0.7
Cc1cc(C(=O)OCC(=O)NCc2ccc(Cl)cc2)c(C)o1	14.2	-0.699	-8.2	4.5	6.0
CSc1nnc(C)c(=O)n1COC(=O)/C=C/c1ccccc1	23.8	-0.055	0.5	2.1	.
Cc1ccc(/C=N/n2c(-c3ccccn3)n[nH]c2=S)o1	-1.3	0.0399	.	.	0.1
CCc1ccc(/C(C)=N/NC(=O)c2ccccn2)cc1	-18.8	0.288	8.7	4.2	-0.3
COC(=O)c1sc(N2CCN(c3ccc(Cl)cc3)CC2)nc1N	.	-0.802	13.0	1.9	-0.3
CN(C)c1ccc(C(=O)c2ccc(N(C)C)c(N)c2)cc1N	-29.0	-0.65	24.9	23.0*	4.9
SMILES	Pf gametocyte	KCC2 mod	WT yeast gro inh	MT stabilize HCS	b-catenin transl
COc1ccc(C2=Nn3c(nnc3-c3ccccc3OC)SC2)cc1OC	-10.6	-1.52	3.4	16.5*	58.0*
CCc1ccc(NC(=O)CC2C(=O)N(c3ccc(C)cc3)C(=O)N2C2CC2)cc1 (stereo unspecified)	-24.1	0.972	-11.1	2.6	-4.3
Clc1ccc(Sc2oc(/C=N/n3cnnc3)cc2Br)cc1	22.4	-0.0121	18.7	5.7	3.4
Cc1oc2ccc(O)cc2c1C(=O)c1ccc(F)cc1	7.8	.	.	.	.
CC(C)(C)c1ccc(-c2n[nH]c(=S)n2C2CCCC2)cc1	15.5	.	71.6*	0.9	.
COc1cc(C(=O)N/N=C/c2sccc2C)cc(OC)c1OC	12.4	-0.0996	4.9	12.3*	84.6*
CC(=O)c1ccc(C)cc1OC(=O)c1cccc(F)c1	25.0	0.814	2.5	5.5	-2.6
Oc1ccccc1-c1nc2c3ccccc3c3ccccc3c2[nH]1	.	0.424	.	.	-3.1
COc1ccc(N(CC(=O)N2CCN(Cc3ccccc3)CC2)S(C)(=O)=O)cc1Cl	-18.5	.	.	.	.
C=CSc1sc(Cl)c(N2CCOCC2)c1[N+](=O)[O-]	17.3	-0.299	4.3	2.4	-0.1
CC(C)(C)SCCNC(=O)c1ccc(Cl)c([N+](=O)[O-])c1	.	-0.58	80.8*	1.2	1.0
